In brackets after ≈: the same amount, converted by molar mass. Square brackets hold non-standard residues; d marks the D form. Peptide text beside a SMILES is read from it. Orn = NCCC[C@H](N)C(=O)O

Series [1] can be described thus: Therapeutic index, ratio of hemolytic activity in human RBC to MIC for Enterobacter cloacae. Particulars: human red blood cells (RBC), read-out: TI.
Series [2] can be described thus: Therapeutic index, ratio of hemolytic activity in human RBC to MIC for Serratia marcescens. Particulars: human red blood cells (RBC), read-out: TI.
For series [3], the system named is Acinetobacter calcoaceticus. Kind of series: Antimicrobial activity against Acinetobacter calcoaceticus after 24 hrs by standard microtiter dilution method. It is filed as functional.
Series [4] in a line: Therapeutic index, ratio of hemolytic activity in human RBC to MIC for Pseudomonas aeruginosa. The settings on record: human red blood cells (RBC), read-out: TI.
For series [5], the system named is Klebsiella pneumoniae. Put plainly: Antimicrobial activity against Klebsiella pneumoniae after 24 hrs by standard microtiter dilution method. It is filed as functional.
The nature of series [6]: Therapeutic index, ratio of hemolytic activity in human RBC to MIC for Stenotrophomonas maltophilia. The settings on record: human red blood cells (RBC), read-out: TI.
The test system of series [7] is Staphylococcus aureus. Put plainly: Antimicrobial activity against Staphylococcus aureus after 24 hrs by standard microtiter dilution method. It is filed as functional.
Series [8] concerns Candida albicans. Put plainly: Antimicrobial activity against Candida albicans after 24 hrs by standard microtiter dilution method. In kind it is functional. The essentials:
(§1)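 Fungal MICs were determined by standard microtitre dilution, taken as the lowest peptide concentration inhibiting growth after 24 h incubation at 37 °C.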

For series [9], the system named is Cryptococcus neoformans. Put plainly: Antimicrobial activity against Cryptococcus neoformans after 24 hrs by standard microtiter dilution method. It is filed as functional. The essentials: as §1
Series [10] can be described thus: Toxicity in human RBC assessed as fold reduction in hemolytic activity at 100 ug/ml after 24 hrs relative to control. In kind it is cell-based. Particulars: erythrocyte.
Series [11] deals with Pseudomonas aeruginosa. Put plainly: Antimicrobial activity against Pseudomonas aeruginosa after 24 hrs by standard microtiter dilution method. In kind it is functional.
Series [12] can be described thus: Therapeutic index, ratio of hemolytic activity in human RBC to MIC for Candida albicans. The settings on record: human red blood cells (RBC), read-out: TI.
The subject of series [13] is Serratia marcescens. Put plainly: Antimicrobial activity against Serratia marcescens after 24 hrs by standard microtiter dilution method. In kind it is functional.
Series [14] relates to Streptococcus pyogenes. Put plainly: Antimicrobial activity against Streptococcus pyogenes after 24 hrs by standard microtiter dilution method. It is filed as functional.
The test system of series [15] is Streptococcus pneumoniae. Kind of series: Antimicrobial activity against Streptococcus pneumoniae after 24 hrs by standard microtiter dilution method. It is filed as functional.
Series [16] concerns Streptococcus mitis. Kind of series: Antimicrobial activity against Streptococcus mitis after 24 hrs by standard microtiter dilution method. In kind it is functional.
Series [17] relates to Stenotrophomonas maltophilia. Put plainly: Antimicrobial activity against Stenotrophomonas maltophilia after 24 hrs by standard microtiter dilution method. In kind it is functional.
The nature of series [18]: Therapeutic index, ratio of hemolytic activity in human RBC to MIC for Corynebacterium jeikeium. The settings on record: human red blood cells (RBC), read-out: TI.
Series [19] in a line: Therapeutic index, ratio of hemolytic activity in human RBC to MIC for Streptococcus mitis. Particulars: human red blood cells (RBC), read-out: TI.
The subject of series [20] is Staphylococcus epidermidis. Kind of series: Antimicrobial activity against Staphylococcus epidermidis after 24 hrs by standard microtiter dilution method. It is filed as functional.
Series [21] can be described thus: Therapeutic index, ratio of hemolytic activity in human RBC to MIC for Cryptococcus neoformans. Particulars: human red blood cells (RBC), read-out: TI.
Series [22] deals with Enterococcus faecalis. Kind of series: Antimicrobial activity against Enterococcus faecalis after 24 hrs by standard microtiter dilution method. In kind it is functional.
The nature of series [23]: Therapeutic index, ratio of hemolytic activity in human RBC to MIC for Streptococcus pneumoniae. Particulars: human red blood cells (RBC), read-out: TI.
For series [24], the system named is Enterobacter cloacae. Put plainly: Antimicrobial activity against Enterobacter cloacae after 24 hrs by standard microtiter dilution method. In kind it is functional.
Series [25] is described as follows: Toxicity in human RBC assessed as hemolytic activity at 100 ug/ml after 24 hrs relative to control. It is filed as cell-based, Erythrocyte. Particulars: human red blood cells (RBC), read-out: Activity. The essentials: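 Human erythrocytes in saline were exposed to peptide at 100 µg/mL for 24 h at 37 °C. Result is expressed as percent hemolysis.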
In series [26] the test system is Corynebacterium jeikeium. Put plainly: Antimicrobial activity against Corynebacterium jeikeium after 24 hrs by standard microtiter dilution method. In kind it is functional.
The nature of series [27]: Therapeutic index, ratio of hemolytic activity in human RBC to MIC for Streptococcus pyogenes. Particulars: human red blood cells (RBC), read-out: TI.
Series [28] can be described thus: Therapeutic index, ratio of hemolytic activity in human RBC to MIC for Staphylococcus aureus. Particulars: human red blood cells (RBC), read-out: TI.
Series [29] in a line: Therapeutic index, ratio of hemolytic activity in human RBC to MIC for Escherichia coli. The settings on record: human red blood cells (RBC), read-out: TI.
Series [30] can be described thus: Therapeutic index, ratio of hemolytic activity in human RBC to MIC for Staphylococcus epidermidis. Particulars: human red blood cells (RBC), read-out: TI.
Series [31] in a line: Therapeutic index, ratio of hemolytic activity in human RBC to MIC for Enterococcus faecalis. The settings on record: human red blood cells (RBC), read-out: TI.
Series [32] can be described thus: Therapeutic index, ratio of hemolytic activity in human RBC to MIC for Acinetobacter calcoaceticus. The settings on record: human red blood cells (RBC), read-out: TI.
Series [33] can be described thus: Therapeutic index, ratio of hemolytic activity in human RBC to MIC for Klebsiella pneumoniae. Particulars: human red blood cells (RBC), read-out: TI.
For series [34], the system named is Escherichia coli. Put plainly: Antimicrobial activity against Escherichia coli after 24 hrs by standard microtiter dilution method. It is filed as functional.

Regarding `CC(C)C[C@@H]1NC(=O)[C@H](CCCCN)NC(=O)[C@H](C(C)C)NC(=O)[C@@H]2CCCN2C(=O)[C@@H](Cc2ccc(O)cc2)NC(=O)[C@H](CC(C)C)NC(=O)[C@H](CCCCN)NC(=O)[C@H](C(C)C)NC(=O)[C@H](CCCCN)NC(=O)[C@H](CC(C)C)NC(=O)[C@@H]2CCCN2C(=O)[C@@H](Cc2ccc(O)cc2)NC(=O)[C@H](CCCCN)NC1=O` (cyclo(VKLK[dY]PLKVKL[dY]P)), the selectivity ratio in series [1] worked out at 4; in series [2], 2.

For the molecule `CC(C)C[C@@H]1NC(=O)[C@H](CCCCN)NC(=O)[C@H](C(C)C)NC(=O)[C@@H]2CCCN2C(=O)[C@@H](Cc2ccc(O)cc2)NC(=O)[C@H](CC(C)C)NC(=O)[C@H](CCCCN)NC(=O)[C@H](C(C)C)NC(=O)[C@H](CCCCN)NC(=O)[C@H](CC(C)C)NC(=O)[C@@H]2CCCN2C(=O)[C@@H](Cc2ccc(O)cc2)NC(=O)[C@H](C(C)C)NC(=O)[C@H](CCCCN)NC1=O` (cyclo(KLKV[dY]PLKVKL[dY]PV)), the minimal inhibitory concentration (MIC) (in general, the least concentration at which growth counts as inhibited) was 16 µg/mL (≈ 9.58 µM) in [3]; 128 µg/mL (≈ 76.6 µM) in [5]; 32 µg/mL (≈ 19.2 µM) in series [7]; 64 µg/mL (≈ 38.3 µM) in series [8]; 2 µg/mL (≈ 1.2 µM) in series [9]; 64 µg/mL (≈ 38.3 µM) in series [11]. For the same molecule, the minimal inhibitory concentration (MIC) in series [13] amounted to 256 µg/mL (≈ 153 µM); in series [14], 1 µg/mL (≈ 0.599 µM). Besides, the selectivity ratio in [4], in series [6] and in series [12] was 2 each time. Further, the Activity in series [10] is 1.

`CC(C)C[C@@H]1NC(=O)[C@H](CCCCN)NC(=O)[C@H](C(C)C)NC(=O)[C@@H]2CCCN2C(=O)[C@@H](Cc2ccc(O)cc2)NC(=O)[C@H](CC(C)C)NC(=O)[C@H](CCCCN)NC(=O)[C@H](C(C)C)NC(=O)[C@@H]2CCCN2C(=O)[C@@H](Cc2ccc(O)cc2)NC1=O` (cyclo(KL[dY]PVKL[dY]PV)): the MIC was found to be 1 µg/mL (≈ 0.832 µM) in series [15]; 1 µg/mL (≈ 0.832 µM) in series [16]; 16 µg/mL (≈ 13.3 µM) in series [17]; 32 µg/mL (≈ 26.6 µM) in series [5]; 2 µg/mL (≈ 1.66 µM) in series [20]; 1 µg/mL (≈ 0.832 µM) in series [9]. The same molecule showed an MIC in series [22] of 2 µg/mL (≈ 1.66 µM). For the same molecule, the selectivity ratio worked out at 1 in series [4]; 100 in series [18]; 100 in series [19]; 100 in series [21]; 100 in series [23]. In addition, the Activity in series [10] stood at 1.

`CC(C)C[C@@H]1NC(=O)[C@H](CCCN)NC(=O)[C@H](C(C)C)NC(=O)[C@@H]2CCCN2C(=O)[C@@H](Cc2ccccc2)NC(=O)[C@H](CC(C)C)NC(=O)[C@H](CCCN)NC(=O)[C@H](C(C)C)NC(=O)[C@@H]2CCCN2C(=O)[C@@H](Cc2ccccc2)NC1=O` [GRAMICIDIN S] (cyclo(L[dF]PV[Orn]L[dF]PV[Orn])): the MIC in series [15] is 1 µg/mL (≈ 0.876 µM); in series [3], 8 µg/mL (≈ 7.01 µM); in [16], 0.5 µg/mL (≈ 0.438 µM); in series [17], 8 µg/mL (≈ 7.01 µM); in series [24], 32 µg/mL (≈ 28 µM); in series [5] it was 16 µg/mL (≈ 14 µM). For the same molecule, the MIC in [20] worked out at 2 µg/mL (≈ 1.75 µM); in [26] it was 4 µg/mL (≈ 3.5 µM); in [7], 2 µg/mL (≈ 1.75 µM); in series [8], 8 µg/mL (≈ 7.01 µM); in series [9], 1 µg/mL (≈ 0.876 µM); in series [11], 32 µg/mL (≈ 28 µM). Further, the minimal inhibitory concentration (MIC) turned out to be 256 µg/mL (≈ 224 µM) in series [13], 2 µg/mL (≈ 1.75 µM) in series [22], 0.5 µg/mL (≈ 0.438 µM) in [14] and 16 µg/mL (≈ 14 µM) in [34]. Moreover, the selectivity ratio in series [4] turned out to be 3; in [18], 25; in [19], 200; in [1], 3; in [6], 12; in series [27], 200. The selectivity ratio was determined as 0.3 in series [2]; 50 in series [28]; 100 in [21]; 6 in [29]; 12 in series [12]; 50 in series [30]. Further, the selectivity ratio in series [31] is 50; in series [23] it was 100; in series [32] it was 12; in series [33], 6. Besides, the hemolysis at 24 h, 100 ug/ml in series [25] stood at 100%. Besides, the Activity in series [10] came to 1.

For the molecule `CC(C)C[C@@H]1NC(=O)[C@H](CCCCN)NC(=O)[C@H](C(C)C)NC(=O)[C@@H]2CCCN2C(=O)[C@@H](Cc2ccc(O)cc2)NC(=O)[C@H](CC(C)C)NC(=O)[C@H](CCCCN)NC(=O)[C@H](C(C)C)NC(=O)[C@@H]2CCCN2C(=O)[C@@H](Cc2ccc(O)cc2)NC(=O)[C@H](CCCCN)NC1=O` (cyclo(VKLK[dY]PVKL[dY]P)), the selectivity ratio is 16 in series [12], 128 in series [30], 255 in [23] and 255 in series [32].

(Values after ChEMBL document CHEMBL1153373, “Effect of ring size on conformation and biological activity of cyclic cationic antimicrobial peptides” (J Med Chem, 2009).)
